In the library only some 1% were active in any assay of this set; here they are far more common.
PKA-R2B act: activates the human PKA-R2B holoenzyme complex; actives 0.079% (n = 340,000); P22694+P31323; PKA-R2B holoenzyme dissociation, Cy5-IP20 fluorescence polarization; R2B truncated from residue 108, S112A mutant; 0% DMSO only, 100% 113 µM cGMP; activation, % at 11.4 µM; AID 504700;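 active means activation above a cutoff set at the mean over all compounds plus 3 SD, cut at about 18% in these data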;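 further: higher means more holoenzyme dissociation and a rise in polarization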
Neddyl block: blocks human cullin neddylation. P61081+Q13564. TR-FRET cullin neddylation, biochemical. inhibition, % at 25 µM. actives 0.58% (n = 360,000); in the data active means inhibition above about 36%
Target sequence (P61081 whole entry, looked up): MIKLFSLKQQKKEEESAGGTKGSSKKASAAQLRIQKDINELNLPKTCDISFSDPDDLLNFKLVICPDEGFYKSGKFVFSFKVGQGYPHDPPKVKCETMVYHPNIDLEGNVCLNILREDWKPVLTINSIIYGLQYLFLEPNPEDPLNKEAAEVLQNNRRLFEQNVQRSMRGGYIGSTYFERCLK
Target sequence (Q13564 whole entry, looked up): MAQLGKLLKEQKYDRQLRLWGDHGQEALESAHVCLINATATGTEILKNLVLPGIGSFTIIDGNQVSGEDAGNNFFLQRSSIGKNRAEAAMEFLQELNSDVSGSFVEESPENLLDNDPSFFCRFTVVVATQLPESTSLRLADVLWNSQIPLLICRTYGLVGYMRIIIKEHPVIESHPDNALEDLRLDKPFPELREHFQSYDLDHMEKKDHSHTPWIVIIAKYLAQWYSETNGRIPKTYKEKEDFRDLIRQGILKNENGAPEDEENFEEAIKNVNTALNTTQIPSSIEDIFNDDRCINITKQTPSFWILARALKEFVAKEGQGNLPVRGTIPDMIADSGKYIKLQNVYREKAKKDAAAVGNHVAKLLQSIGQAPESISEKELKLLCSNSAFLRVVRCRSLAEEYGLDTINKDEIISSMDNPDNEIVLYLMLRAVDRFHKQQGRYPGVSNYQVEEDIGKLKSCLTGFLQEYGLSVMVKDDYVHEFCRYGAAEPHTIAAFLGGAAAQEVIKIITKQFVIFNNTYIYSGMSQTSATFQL
Tn6 DDE FP: inhibitors of Tn6 peptide binding to human fibrin DD(E). Fibrin DD(E) TRITC-Tn6 fluorescence polarization displacement. inhibition, % at 8.3 µM. actives 0.21% (n = 370,000). AID 720509;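 active means inhibition above a per-campaign cutoff: mean of compounds within control limits plus 3 SD, cut at about 15% in these data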;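 further: 0% = median of all compound wells on the plate and 100% = blocking peptide control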
PKA-R1A act: activators of PKA-R1A complex; activation, % at 11.4 µM; P00514+P68181; PKA-R1A dissociation, Cy5-IP20 fluorescence polarization; scaled: DMSO 0%, 113 µM cGMP 100%; actives 0.083% (n = 340,000);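 active means percent activation above the mean of all tested compounds plus 3 SD, cut at about 19% in these data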;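 further: higher means more PKAc released from R1A so a rise in polarization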
Tn7 DDE FP: DD(E)-Tn7 binding inhibition, primary FP screen. P02675. FP displacement of FITC-Tn7 peptide from fibrin DD(E); 0% = median of compound wells per plate. inhibition, % at 8.3 µM. actives 0.13% (n = 370,000). AID 720508;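 active means inhibition above the mean of compounds falling within the control limits plus 3 SD of them, cut at about 14% in these data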;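 further: 0% = plate median of compound wells and 100% = 10 µM Aha-Tn7 peptide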
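Test system – human fibrin DD(E) · Times – 10 min preincubation, 3 h with tracer, room temperature · Detection – fluorescence polarization of the labelled Tn7 tracer · Measure – percent inhibition normalized to high-control wells · Benchmarks – high control wells with 10 µM unlabelled Aha-Tn7 peptide (full inhibition) · Repeats – singlicate testing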
Tn6 DDE ctr: counter-screen hit for Tn6 peptide-fibrin DD(E) binding disruption. shares compounds with Tn6 DDE FP. actives 2% (n = 680). TRITC-Tn6 fluorescence polarization displacement; 0% = median of compound wells, not DMSO. AID 720621. inhibition, % at 8.3 µM;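 active means inhibition above the mean of test compounds lying between the control limits plus 3 SD of those, cut at about 14% in these data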;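 further: 0% = median of compound wells and 100% = wells with Aha-Tn7 blocking peptide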
DDE Tn6 confirm: confirmation of inhibitors of Tn6 binding to human fibrin DD(E); shares compounds with Tn6 DDE FP; FP displacement of TRITC-Tn6 peptide from DD(E); 0% = per-plate median of test wells; inhibition, % at 8.3 µM; actives 10% (n = 680);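 active means inhibition above the mean of compounds lying within the control limits plus 3 SD, cut at about 16% in these data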;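 further: 100% = high control wells holding a competing inhibitor peptide at 10 µM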
* marks the source's active call; other numbers are inactive results; i = inactive; · = not tested or not shown; + = active, no number.

SMILES	PKA-R2B act	Neddyl block	Tn6 DDE FP	PKA-R1A act	Tn7 DDE FP	Tn6 DDE ctr	DDE Tn6 confirm
NC(=O)c1ncn([C@@H]2O[C@H](C(=O)N[C@H](Cc3ccccc3)C(=O)O)[C@@H](O)[C@H]2O)n1	·	·	12	·	3	·	·
Cc1cc(C)cc(-n2c(N)c(C(=O)Nc3c(C)n(C)n(-c4ccccc4)c3=O)c3nc4ccccc4nc32)c1	-5	32	-3	-2	-1	·	·
COc1cc(CNC2CCCCCCC2)cc(Cl)c1OC	6	-5	17*	1	7	-4	-6
CCCS(=O)(=O)NC(=O)C1(C)CCN(C(=O)c2cccc(OC(F)(F)F)c2)C1 (stereo unspecified)	·	-7	15*	·	4	-8	-8
C[C@H](CO)N1C[C@H](C)[C@@H](CN(C)S(=O)(=O)c2ccc(F)cc2)Oc2ccc(NC(=O)Nc3ccc(C(F)(F)F)cc3)cc2C1=O	6	-23	42*	0	0	5	4
CCOc1ccc(S(=O)(=O)NCCC(=O)NCCOc2ccccc2OC)cc1	4	5	22*	3	0	1	2
COc1ccc2ccccc2c1C=NNC(=O)c1cc(-c2ccc(C)c(C)c2)n[nH]1	·	·	26*	·	-1	12	16*
O=C(NCCNS(=O)(=O)c1ccc(C(F)(F)F)cc1)N1CCOCC1	-15	0	1	-11	0	·	·
CCC(C)(C(=O)NC1CCCCC1)N(C(=O)Cc1cccs1)c1ccccc1 (stereo unspecified)	-7	-7	15*	-6	0	1	2
COc1ccc(/C=C2\CC3(OC(=O)c4ccccc4)CCCN2C3)cc1 (stereo unspecified)	·	·	-2	·	-8	·	·
Nc1sccc1C(=O)c1ccccc1	·	·	15*	·	3	1	0
CC1CCN(c2ccc(C(=O)O)cc2NS(=O)(=O)c2ccccc2[N+](=O)[O-])CC1	·	·	5	·	0	·	·
O=C(NCCc1ccc(F)cc1)c1cc2ccccn2n1	·	·	1	·	-6	·	·
COC[C@@H](O)[C@H]1OCc2cc(OC)ccc2[C@@H]1/C=C/c1ccccc1	·	·	-2	·	7	·	·
Cc1ccccc1-n1c(C)nnc1SCC(=O)N(C)C1CCS(=O)(=O)C1 (stereo unspecified)	-8	-1	19*	-8	0	-2	-5
Cc1cc(N2CCOCC2)nc(N2CCOCC2)c1C#N	1	-4	0	-2	-2	·	·
Cc1cc(C(=O)N/N=C/c2c(C)[nH]c3ccccc23)n[nH]1	-1	1	-7	-10	-8	·	·
O=C(COC(=O)C1CC1)Nc1ccc(OC(F)F)cc1	-1	-5	15*	-3	6	-2	-5
COc1ccc(-c2cc(C(=O)N3CCCCCC3)c3ccccc3n2)cc1OC	-3	·	-1	1	-1	·	·
C=CCN(CC#Cc1ccccn1)Cc1ccc(OC)cc1OC	·	·	0	·	-1	·	·
CN(C)c1ccc2nc3ccc(=O)cc-3sc2c1	-15	-8	146*	-10	3	-7	70*
COc1ccc2[nH]c(=O)c(CN(C(=O)c3cccnc3)c3ccccc3)cc2c1	4	24	-4	-1	2	·	·
Cc1cc2c(cc1S(=O)(=O)N1CCN(c3cccc(C)c3C)CC1)OCCN2C	-8	-1	131*	-18	-1	8	67*
O=C(COC(=O)CN1C(=O)c2ccccc2C1=O)Nc1ncc(Cl)cc1Cl	3	-15	0	-9	0	·	·
COc1ccc2noc3c2c1C(=O)c1ccccc1-3	4	-97	52*	-12	-6	53*	15
SMILES	PKA-R2B act	Neddyl block	Tn6 DDE FP	PKA-R1A act	Tn7 DDE FP	Tn6 DDE ctr	DDE Tn6 confirm
CCc1ccc(OCC(=O)Nc2ccc3oc(=O)ccc3c2)cc1	7	12	17*	0	6	5	-2
CC(=O)Nc1ccc(S(=O)(=O)NC(C(=O)O)C(C)O)cc1 (stereo unspecified)	-8	-8	-4	-1	-4	·	·
Cc1c(Cc2ccccc2)c(=O)oc2cc(OCC(=O)N3CCC(C(N)=O)CC3)ccc12	-7	·	18*	-1	5	1	2
CCOC(=O)C(=CNc1ccc(C)cc1C)C(=O)OCC	-2	9	15*	-17	3	8	4
COc1ccccc1N=Nc1nc(-c2ccccc2)c(-c2ccccc2)[nH]1	9	-82	21*	-10	-3	9	9
COc1ccc(NC(=O)C(c2cc3c(cc2[N+](=O)[O-])OCO3)N(C)Cc2ccccc2)cc1 (stereo unspecified)	2	7	31*	-3	1	2	1
CCCN(CC1CC1)C(=O)CN1C(=O)C2CCCCN2C(=O)c2ccccc21 (stereo unspecified)	·	·	-5	·	0	·	·
CCC(C)c1ccccc1NC(=O)CN1CCN(C/C=C/c2ccccc2)CC1 (stereo unspecified)	-3	6	16*	-5	-4	-5	-6
CC(C)CNC(=O)OCc1cn(Cc2cccc(F)c2)nn1	·	·	1	·	3	·	·
Cc1ccc(S(=O)(=O)CCC(=O)OCCOc2cccc(Br)c2)cc1	-6	10	15*	-3	-5	7	8
CC(C)CN1C(=O)[C@]2(CC(=O)N(C)C2c2ccccc2)c2cc(-n3cc(C4=CCCCC4)nn3)ccc21 (stereo partly specified)	·	·	15*	·	-1	8	7
COc1cc(NS(=O)(=O)c2ccc(NC(=S)NC(=O)/C=C/c3ccc(F)cc3)cc2)ncn1	-8	3	19*	-4	2	-6	-10
CCCCn1c(N)c(N(CCOC)C(=O)C2CCN(S(=O)(=O)c3ccc(C)cc3)CC2)c(=O)[nH]c1=O	-10	9	-2	-2	2	·	·
Cc1ccc(CNC(=O)CCn2nc(-c3ccc(Cl)cc3)ccc2=O)cc1	-7	-12	-2	4	4	·	·
CC(COc1ccc(OC(F)(F)F)cc1)CN1CCC(C(O)(c2ccccc2)c2ccccc2)CC1 (stereo unspecified)	·	·	22*	·	2	8	8
CCN(Cc1ccncc1)C(=O)C(CO)c1ccccc1 (stereo unspecified)	3	-6	20*	-1	3	3	-8
O=S(=O)(c1ccccc1)N1N=C(c2cccs2)CC1c1cccc(O)c1 (stereo unspecified)	-2	-12	-8	5	-2	·	·
Cc1nccn1-c1ccc(NC(=O)[C@@H](Cc2ccccc2)NC(=O)[C@H]2O[C@@H](n3ccc(=O)[nH]c3=O)[C@H](O)[C@@H]2O)cc1	·	·	2	·	-6	·	·
